According to ChEMBL document CHEMBL1144880, “Identification of phenylisoxazolines as novel and viable antibacterial agents active against Gram-positive pathogens” (J Med Chem, 2003):
≈ marks a conversion by molar mass, not a printed value.

Columns and labels:
Type in all cases: functional
Escherichia coli = experiment: In vitro minimum inhibitory concentration (MIC) against Escherichia coli UC6674
Procedure, shortened: (§1)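 MIC determined by standard broth microdilution, defined as the lowest drug concentration (µg/mL) inhibiting visible growth.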

Streptococcus pneumoniae = experiment: In vitro minimum inhibitory concentration (MIC) against Streptococcus pneumoniae UC9912; procedure, shortened: as §1
Haemophilus influenzae = experiment: In vitro minimum inhibitory concentration (MIC) against Haemophilus influenzae UC30063; procedure, shortened: as §1
Moraxella catarrhalis = experiment: In vitro minimum inhibitory concentration (MIC) against Moraxella catarrhalis UC30610; procedure, shortened: as §1
Enterococcus faecalis = experiment: In vitro minimum inhibitory concentration (MIC) against Enterococcus faecalis UC9217; procedure, shortened: as §1
Staphylococcus aureus [1] = experiment: In vitro minimum inhibitory concentration (MIC) against Staphylococcus aureus UC12673; procedure, shortened: as §1
Staphylococcus aureus [2] = experiment: In vitro minimum inhibitory concentration (MIC) against Staphylococcus aureus UC9213; procedure, shortened: as §1
[3] = system: Staphylococcus epidermidis; experiment: In vitro minimum inhibitory concentration (MIC) against Staphylococcus epidermidis UC12084; procedure, shortened: as §1
Mus musculus = experiment: In Vivo effective dose required for antibacterial activity in a systemic mouse infection model (SMIM) upon peroral administration against Staphylococcus aureus UC9213; details: po
Procedure, shortened: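 Compound was given orally at 1 and 5 h after infection. Deaths were monitored for at least 6 days, and ED50 (dose curing 50% of mice) was calculated by probit analysis.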

| MIC (Escherichia coli) [µg/mL] | MIC (Streptococcus pneumoniae) [µg/mL] | MIC (Haemophilus influenzae) [µg/mL] | MIC (Moraxella catarrhalis) [µg/mL] | MIC (Enterococcus faecalis) [µg/mL] | MIC (Staphylococcus aureus [1]) [µg/mL] | MIC (Staphylococcus aureus [2]) [µg/mL] | MIC [3] [µg/mL] | SMILES | ED50 (Mus musculus) [mg/kg] |
| --- | --- | --- | --- | --- | --- | --- | --- | --- | --- |
| > 16 | 2 (≈ 5.29 µM) | > 16 | 16 (≈ 42.3 µM) | 8 (≈ 21.1 µM) | 8 (≈ 21.1 µM) | 8 (≈ 21.1 µM) | 4 (≈ 10.6 µM) | CC(=O)NCC1CC(c2ccc(N3CCN(C(=O)CO)CC3)c(F)c2)=NO1 (racemic) | – |
| > 16 | 4 (≈ 11.2 µM) | > 16 | > 16 | 16 (≈ 45 µM) | 8 (≈ 22.5 µM) | 8 (≈ 22.5 µM) | 8 (≈ 22.5 µM) | CC(=O)NCC1CC(c2cc(F)c(N3CCOCC3)c(Cl)c2)=NO1 (stereo not drawn) | – |
| > 16 | 2 (≈ 5.6 µM) | > 16 | > 16 | 8 (≈ 22.4 µM) | 4 (≈ 11.2 µM) | 4 (≈ 11.2 µM) | 4 (≈ 11.2 µM) | CC(=O)NCC1CC(c2ccc(C3=CCN(C(=O)CO)CC3)cc2)=NO1 (racemic) | – |
| > 16 | 1 (≈ 2.95 µM) | > 16 | 8 (≈ 23.6 µM) | 4 (≈ 11.8 µM) | 4 (≈ 11.8 µM) | 4 (≈ 11.8 µM) | 2 (≈ 5.89 µM) | CC(=O)NC[C@H]1CC(c2cc(F)c(N3CCOCC3)c(F)c2)=NO1 | > 20 |
| > 16 | 2 (≈ 6.55 µM) | > 16 | > 16 | 8 (≈ 26.2 µM) | 4 (≈ 13.1 µM) | 4 (≈ 13.1 µM) | 4 (≈ 13.1 µM) | CC(=O)NC[C@H]1CC(c2ccc(N3CCCC3)c(F)c2)=NO1 | – |
| > 16 | > 16 | > 16 | > 16 | > 16 | > 16 | > 16 | > 16 | CC(=O)NC[C@@H]1CC(c2ccc(N3CCN(C(=O)CO)CC3)c(F)c2)=NO1 | – |
| > 16 | 4 (≈ 11.1 µM) | > 16 | > 16 | 16 (≈ 44.4 µM) | 8 (≈ 22.2 µM) | 16 (≈ 44.4 µM) | 4 (≈ 11.1 µM) | CC(=O)NCC1CC(c2ccc(N3CCN(C(=O)CO)CC3)cc2)=NO1 (stereo not drawn) | – |
| > 16 | 2 (≈ 5.89 µM) | > 16 | 16 (≈ 47.2 µM) | 8 (≈ 23.6 µM) | 8 (≈ 23.6 µM) | 8 (≈ 23.6 µM) | 4 (≈ 11.8 µM) | CC(=O)NCC1CC(c2cc(F)c(N3CCOCC3)c(F)c2)=NO1 (racemic) | – |
| > 16 | > 16 | > 16 | > 16 | > 16 | > 16 | > 16 | > 16 | CC(=O)NC[C@H]1CC(c2ccc(F)c(F)c2)=NO1 | – |
| > 16 | 4 (≈ 13.2 µM) | > 16 | > 16 | > 16 | 16 (≈ 52.8 µM) | > 16 | 8 (≈ 26.4 µM) | CC(=O)NC[C@H]1CC(c2ccc(-n3cncn3)c(F)c2)=NO1 | – |
| > 16 | > 16 | > 16 | > 16 | > 16 | > 16 | > 16 | > 16 | COC(=O)N1CC=C(c2ccc(-c3cc(CNC(C)=O)on3)cc2)CC1 | – |
| > 16 | 2 (≈ 5.95 µM) | > 16 | > 16 | 8 (≈ 23.8 µM) | 4 (≈ 11.9 µM) | 4 (≈ 11.9 µM) | 2 (≈ 5.95 µM) | C/C(S)=N/C[C@H]1CC(c2cc(F)c(-n3ccnc3)c(F)c2)=NO1 | – |
| > 16 | > 16 | > 16 | > 16 | > 16 | > 16 | > 16 | > 16 | CC(=O)NC[C@@H]1CC(c2ccc(C3=CCN(C(=O)CO)CC3)cc2)=NO1 | – |
| > 16 | 0.5 (≈ 1.42 µM) | > 16 | > 16 | 4 (≈ 11.4 µM) | 4 (≈ 11.4 µM) | 4 (≈ 11.4 µM) | 2 (≈ 5.68 µM) | COc1ccc(-c2ccc(C3=NOC(CNC(C)=O)C3)cc2)ccc1=O (stereo not drawn) | 15.4 |
| > 16 | 2 (≈ 5.86 µM) | > 16 | > 16 | 8 (≈ 23.4 µM) | 8 (≈ 23.4 µM) | 8 (≈ 23.4 µM) | 4 (≈ 11.7 µM) | CC(=O)NCC1CC(c2ccc(C3=CCN(C(C)=O)CC3)cc2)=NO1 (stereo not drawn) | – |
| > 16 | > 16 | > 16 | > 16 | > 16 | > 16 | > 16 | > 16 | CC(=O)NCC1CC(c2ccc(Br)cc2)=NO1 (stereo not drawn) | – |
| > 16 | 0.5 (≈ 1.53 µM) | 16 (≈ 48.9 µM) | 8 (≈ 24.4 µM) | 4 (≈ 12.2 µM) | 2 (≈ 6.11 µM) | 2 (≈ 6.11 µM) | 1 (≈ 3.06 µM) | CC(=O)NC[C@H]1CC(c2ccc(-n3cc(C#N)cn3)c(F)c2)=NO1 | – |
| > 16 | < 0.125 | 16 (≈ 49 µM) | 4 (≈ 12.3 µM) | 1 (≈ 3.06 µM) | 0.5 (≈ 1.53 µM) | 1 (≈ 3.06 µM) | 0.25 (≈ 0.766 µM) | CC(=O)NC[C@H]1CC(c2ccc(-n3ccc(C#N)c3)c(F)c2)=NO1 | – |
| > 16 | 4 (≈ 11.2 µM) | > 16 | > 16 | 16 (≈ 44.8 µM) | 16 (≈ 44.8 µM) | 16 (≈ 44.8 µM) | 8 (≈ 22.4 µM) | COC(=O)N1CC=C(c2ccc(C3=NOC(CNC(C)=O)C3)cc2)CC1 (stereo not drawn) | – |
| > 16 | 0.25 (≈ 0.846 µM) | 16 (≈ 54.2 µM) | 8 (≈ 27.1 µM) | 2 (≈ 6.77 µM) | 2 (≈ 6.77 µM) | 1 (≈ 3.39 µM) | 0.5 (≈ 1.69 µM) | CC(=O)NC[C@H]1CC(c2ccc(-c3ccncc3)cc2)=NO1 | – |
| > 16 | 1 (≈ 3.31 µM) | > 16 | 16 (≈ 52.9 µM) | 4 (≈ 13.2 µM) | 2 (≈ 6.62 µM) | 2 (≈ 6.62 µM) | 1 (≈ 3.31 µM) | CC(=O)NC[C@H]1CC(c2ccc(-n3ccnc3)c(F)c2)=NO1 | – |
| > 16 | 0.5 (≈ 1.66 µM) | > 16 | 16 (≈ 53.1 µM) | 4 (≈ 13.3 µM) | 2 (≈ 6.64 µM) | 2 (≈ 6.64 µM) | 0.5 (≈ 1.66 µM) | CC(=O)NC[C@H]1CC(c2ccc(-n3cccc3)c(F)c2)=NO1 | – |
| > 16 | 4 (≈ 13.2 µM) | > 16 | > 16 | 16 (≈ 52.9 µM) | 16 (≈ 52.9 µM) | 16 (≈ 52.9 µM) | 4 (≈ 13.2 µM) | CC(=O)NC[C@H]1CC(c2ccc(-n3cccn3)c(F)c2)=NO1 | – |
| > 16 | 2 (≈ 6.24 µM) | > 16 | > 16 | 8 (≈ 25 µM) | 4 (≈ 12.5 µM) | 8 (≈ 25 µM) | 2 (≈ 6.24 µM) | CC(=O)NC[C@H]1CC(c2cc(F)c(-n3ccnc3)c(F)c2)=NO1 | – |
| > 16 | > 16 | > 16 | > 16 | > 16 | > 16 | > 16 | > 16 | CC(=O)NC[C@@H]1CC(c2cc(F)c(N3CCOCC3)c(F)c2)=NO1 | – |
| > 16 | 0.5 (≈ 1.58 µM) | > 16 | 4 (≈ 12.6 µM) | 1 (≈ 3.15 µM) | 1 (≈ 3.15 µM) | 1 (≈ 3.15 µM) | 0.5 (≈ 1.58 µM) | C/C(S)=N/C[C@H]1CC(c2ccc(-n3cccc3)c(F)c2)=NO1 | – |

| SMILES | MIC (Escherichia coli) [µg/mL] | MIC (Streptococcus pneumoniae) [µg/mL] | MIC (Haemophilus influenzae) [µg/mL] | MIC (Moraxella catarrhalis) [µg/mL] | MIC (Enterococcus faecalis) [µg/mL] | MIC (Staphylococcus aureus [1]) [µg/mL] | MIC (Staphylococcus aureus [2]) [µg/mL] | MIC [3] [µg/mL] | ED50 (Mus musculus) [mg/kg] |
| --- | --- | --- | --- | --- | --- | --- | --- | --- | --- |
| CC(=O)NC[C@H]1CC(c2cc(F)c(N3CCNCC3)c(F)c2)=NO1 | > 16 | 0.25 (≈ 0.739 µM) | 8 (≈ 23.6 µM) | 8 (≈ 23.6 µM) | 4 (≈ 11.8 µM) | 4 (≈ 11.8 µM) | 4 (≈ 11.8 µM) | 0.5 (≈ 1.48 µM) | – |
